Activity calls are given as the source filed them. No rule for the calls is given here.
Biological target: Scavenger receptor class B member 1 (Mus musculus) (UniProt Q61009)
Assay: [3H]CE-HDL uptake via mutant mSR-BI – C384S mutant cells, scintillation, powder samples, mechanism study for SR-BI HDL uptake inhibitor project, late-stage follow-up (AID 588837)
Details: CHO ldlA C384S mSR-BI, 2 h, at 1 µM, stronger effect = lower value
In short: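 Assay system – CHO cells lacking LDL receptor, overexpressing C384S mutant SR-BI · Compound dosing – 0.5% DMSO with compound · Detection – scintillation counting · Times – 1 h pretreatment plus 2 h uptake at 37 °C · Medium – Ham's F12K medium with 0.5% fatty acid-free BSA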

Sequence of Scavenger receptor class B member 1 (Mus musculus) (Q61009 whole entry C384S): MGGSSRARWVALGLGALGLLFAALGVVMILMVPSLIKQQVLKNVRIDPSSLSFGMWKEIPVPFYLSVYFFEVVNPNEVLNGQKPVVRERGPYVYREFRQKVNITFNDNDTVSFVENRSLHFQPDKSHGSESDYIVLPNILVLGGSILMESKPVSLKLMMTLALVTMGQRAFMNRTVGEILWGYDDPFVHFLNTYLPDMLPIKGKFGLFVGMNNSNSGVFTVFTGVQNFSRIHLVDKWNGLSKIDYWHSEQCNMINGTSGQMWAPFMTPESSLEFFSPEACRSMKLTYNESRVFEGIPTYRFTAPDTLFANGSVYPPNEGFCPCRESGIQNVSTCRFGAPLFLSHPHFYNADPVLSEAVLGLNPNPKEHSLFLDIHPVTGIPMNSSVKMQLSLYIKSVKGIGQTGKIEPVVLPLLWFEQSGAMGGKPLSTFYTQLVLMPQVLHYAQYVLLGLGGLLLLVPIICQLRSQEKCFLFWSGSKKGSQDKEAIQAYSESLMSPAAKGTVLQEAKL

cholesterol uptake | SMILES
88.3% | CCC(=O)N1CCc2cc(-c3csc(NC(=O)c4ccco4)n3)ccc21
84.4% | Cc1ccc2oc(-c3cccc(NC(=O)c4cc(-n5cnnc5)ccc4Cl)c3)nc2c1
89.4% | COc1ccc(-c2nnn(CC(=O)N(C3CCCCC3)C(C)C(=O)NC3CCCC3)n2)cc1OC (stereo not given)
78.2% | CCOC(=O)N1CCC(NC(=O)c2ccc3c(c2)N(Cc2ccc(F)cc2)CCS3)CC1
121% (inactive) | O=C(Nc1ccc(Cl)cc1C(=O)c1ccc(Cl)cc1)c1cc(Br)ccc1NS(=O)(=O)c1ccc(Cl)cc1

Reference: PubChem BioAssay AID588837 (Broad Institute, 2011)
